In ChEMBL document CHEMBL5705888, “Substrate specificity and inhibitors of LRRK2, a protein kinase mutated in Parkinson's disease” (Biochem J, 2009):
The source made the active and inactive calls. The calls are words filed in the database; no cut-off is given here.

How the values were obtained:
[1] = target: Myosin light chain kinase, smooth muscle (Homo sapiens) (UniProt Q15746); test: Inhibition of SmMLCK (unknown origin) at 0.1 uM incubated for 30 mins in presence of [gamma-33P]ATP by multidrop micro reagent based assay relative to control
Outline: (§1)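 Single-concentration screen across a panel of 85 protein kinases. Activity is expressed as a percentage of control incubations run without inhibitor.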

[2] = target: MAP/microtubule affinity-regulating kinase 3 (Homo sapiens) (UniProt P27448); test: Inhibition of MARK3 (unknown origin) at 10 uM incubated for 30 mins in presence of [gamma-33P]ATP by multidrop micro reagent based assay relative to control; values are per cent of control
[3] = target: Mitogen-activated protein kinase 9 (Homo sapiens) (UniProt P45984); test: Inhibition of JNK2 (unknown origin) at 10 uM incubated for 30 mins in presence of [gamma-33P]ATP by multidrop micro reagent based assay relative to control; values are per cent of control
[4] = target: SRSF protein kinase 1 (Homo sapiens) (UniProt Q96SB4); test: Inhibition of SRPK1 (unknown origin) at 10 uM incubated for 30 mins in presence of [gamma-33P]ATP by multidrop micro reagent based assay relative to control; values are per cent of control
[5] = target: Serine/threonine-protein kinase N2 (Homo sapiens) (UniProt Q16513); test: Inhibition of PRK2 (unknown origin) at 10 uM incubated for 30 mins in presence of [gamma-33P]ATP by multidrop micro reagent based assay relative to control; outline: as §1
[6] = target: Serine/threonine-protein kinase D1 (Homo sapiens) (UniProt Q15139); test: Residual activity of PKD1 (unknown origin) at 10 uM incubated for 30 mins in presence of [gamma-33P]ATP by multidrop micro reagent based assay relative to control
[7] = target: Mitogen-activated protein kinase kinase kinase 11 (Homo sapiens) (UniProt Q16584); test: Inhibition of MLK3 (unknown origin) at 10 uM incubated for 30 mins in presence of [gamma-33P]ATP by multidrop micro reagent based assay relative to control
[8] = target: T1, Leucine-rich repeat serine/threonine-protein kinase 2 (Homo sapiens, UniProt Q5S007); test: Inhibition of LRRK2 (unknown origin) at 10 uM incubated for 30 mins in presence of [gamma-33P]ATP by multidrop micro reagent based assay relative to control
[9] = target: Calcium/calmodulin-dependent protein kinase kinase 2 (Homo sapiens) (UniProt Q96RR4); test: Residual activity of CaMKKbeta (unknown origin) at 10 uM incubated for 30 mins in presence of [gamma-33P]ATP by multidrop micro reagent based assay relative to control
[10] = target: Ribosomal protein S6 kinase alpha-1 (Homo sapiens) (UniProt Q15418); test: Inhibition of RSK1 (unknown origin) at 10 uM incubated for 30 mins in presence of [gamma-33P]ATP by multidrop micro reagent based assay relative to control; outline: as §1
[11] = target: Maternal embryonic leucine zipper kinase (Homo sapiens) (UniProt Q14680); test: Inhibition of MELK (unknown origin) at 10 uM incubated for 30 mins in presence of [gamma-33P]ATP by multidrop micro reagent based assay relative to control; values are per cent of control
[12] = target: Proto-oncogene tyrosine-protein kinase Src (Homo sapiens) (UniProt P12931); test: Inhibition of Src (unknown origin) at 10 uM incubated for 30 mins in presence of [gamma-33P]ATP by multidrop micro reagent based assay relative to control; values are per cent of control
[13] = target: Serine/threonine-protein kinase pim-2 (Homo sapiens) (UniProt Q9P1W9); test: Inhibition of PIM2 (unknown origin) at 10 uM incubated for 30 mins in presence of [gamma-33P]ATP by multidrop micro reagent based assay relative to control; values are per cent of control
[14] = target: Tyrosine-protein kinase SYK (Homo sapiens) (UniProt P43405); test: Inhibition of SYK (unknown origin) at 10 uM incubated for 30 mins in presence of [gamma-33P]ATP by multidrop micro reagent based assay relative to control; values are per cent of control
[15] = target: Ephrin type-A receptor 2 (Homo sapiens) (UniProt P29317); test: Inhibition of EPH A2 (unknown origin) at 10 uM incubated for 30 mins in presence of [gamma-33P]ATP by multidrop micro reagent based assay relative to control; values are per cent of control
[16] = target: 3-phosphoinositide-dependent protein kinase 1 (Homo sapiens) (UniProt O15530); test: Inhibition of PDK1 (unknown origin) at 1 uM incubated for 30 mins in presence of [gamma-33P]ATP by multidrop micro reagent based assay relative to control; values are per cent of control
[17] = target: Serine/threonine-protein kinase Chk1 (Homo sapiens) (UniProt O14757); test: Inhibition of CHK1 (unknown origin) at 1 uM incubated for 30 mins in presence of [gamma-33P]ATP by multidrop micro reagent based assay relative to control; values are per cent of control
[18] = target: Serine/threonine-protein kinase pim-2 (Homo sapiens) (UniProt Q9P1W9); test: Inhibition of PIM2 (unknown origin) at 1 uM incubated for 30 mins in presence of [gamma-33P]ATP by multidrop micro reagent based assay relative to control; values are per cent of control
[19] = target: Receptor tyrosine-protein kinase erbB-4 (Homo sapiens) (UniProt Q15303); test: Inhibition of HER4 (unknown origin) at 1 uM incubated for 30 mins in presence of [gamma-33P]ATP by multidrop micro reagent based assay relative to control; values are per cent of control
[20] = target: T1, Leucine-rich repeat serine/threonine-protein kinase 2; test: Inhibition of LRRK2 in human HEK293 cells assessed as inhibition of ERM phosphorylation at 10 uM incubated for 1 hr using LRRKtide as substrate in presence of sunitinib by immunoblot analysis; assay type: cell-based
Outline: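 SDS lysates were run on 4–12% gels and immunoblotted for ERM phosphorylation with pan-phospho-ERM antibody (1 μg/ml, with 10 μg/ml LRRKtide in blocking milk/TBST).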

[21] = target: MAP kinase-activated protein kinase 2 (Homo sapiens) (UniProt P49137); test: Inhibition of MAPKAPK2 (unknown origin) at 1 uM incubated for 30 mins in presence of [gamma-33P]ATP by multidrop micro reagent based assay relative to control; values are per cent of control
[22] = target: Misshapen-like kinase 1 (Homo sapiens) (UniProt Q8N4C8); test: Inhibition of MINK1 (unknown origin) at 10 uM incubated for 30 mins in presence of [gamma-33P]ATP by multidrop micro reagent based assay relative to control; values are per cent of control

Chain of Serine/threonine-protein kinase pim-2 (Homo sapiens) (Q9P1W9 whole entry, looked up): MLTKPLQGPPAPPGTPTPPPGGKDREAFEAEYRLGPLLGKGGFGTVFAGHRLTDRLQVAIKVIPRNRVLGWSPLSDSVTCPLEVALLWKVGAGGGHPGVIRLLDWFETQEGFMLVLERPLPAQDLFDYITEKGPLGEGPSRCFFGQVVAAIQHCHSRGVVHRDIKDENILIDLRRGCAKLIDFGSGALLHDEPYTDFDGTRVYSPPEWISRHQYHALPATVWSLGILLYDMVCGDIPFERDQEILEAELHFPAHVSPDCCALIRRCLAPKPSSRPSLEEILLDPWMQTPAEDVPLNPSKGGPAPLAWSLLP
T1 sequence (Q5S007 whole entry): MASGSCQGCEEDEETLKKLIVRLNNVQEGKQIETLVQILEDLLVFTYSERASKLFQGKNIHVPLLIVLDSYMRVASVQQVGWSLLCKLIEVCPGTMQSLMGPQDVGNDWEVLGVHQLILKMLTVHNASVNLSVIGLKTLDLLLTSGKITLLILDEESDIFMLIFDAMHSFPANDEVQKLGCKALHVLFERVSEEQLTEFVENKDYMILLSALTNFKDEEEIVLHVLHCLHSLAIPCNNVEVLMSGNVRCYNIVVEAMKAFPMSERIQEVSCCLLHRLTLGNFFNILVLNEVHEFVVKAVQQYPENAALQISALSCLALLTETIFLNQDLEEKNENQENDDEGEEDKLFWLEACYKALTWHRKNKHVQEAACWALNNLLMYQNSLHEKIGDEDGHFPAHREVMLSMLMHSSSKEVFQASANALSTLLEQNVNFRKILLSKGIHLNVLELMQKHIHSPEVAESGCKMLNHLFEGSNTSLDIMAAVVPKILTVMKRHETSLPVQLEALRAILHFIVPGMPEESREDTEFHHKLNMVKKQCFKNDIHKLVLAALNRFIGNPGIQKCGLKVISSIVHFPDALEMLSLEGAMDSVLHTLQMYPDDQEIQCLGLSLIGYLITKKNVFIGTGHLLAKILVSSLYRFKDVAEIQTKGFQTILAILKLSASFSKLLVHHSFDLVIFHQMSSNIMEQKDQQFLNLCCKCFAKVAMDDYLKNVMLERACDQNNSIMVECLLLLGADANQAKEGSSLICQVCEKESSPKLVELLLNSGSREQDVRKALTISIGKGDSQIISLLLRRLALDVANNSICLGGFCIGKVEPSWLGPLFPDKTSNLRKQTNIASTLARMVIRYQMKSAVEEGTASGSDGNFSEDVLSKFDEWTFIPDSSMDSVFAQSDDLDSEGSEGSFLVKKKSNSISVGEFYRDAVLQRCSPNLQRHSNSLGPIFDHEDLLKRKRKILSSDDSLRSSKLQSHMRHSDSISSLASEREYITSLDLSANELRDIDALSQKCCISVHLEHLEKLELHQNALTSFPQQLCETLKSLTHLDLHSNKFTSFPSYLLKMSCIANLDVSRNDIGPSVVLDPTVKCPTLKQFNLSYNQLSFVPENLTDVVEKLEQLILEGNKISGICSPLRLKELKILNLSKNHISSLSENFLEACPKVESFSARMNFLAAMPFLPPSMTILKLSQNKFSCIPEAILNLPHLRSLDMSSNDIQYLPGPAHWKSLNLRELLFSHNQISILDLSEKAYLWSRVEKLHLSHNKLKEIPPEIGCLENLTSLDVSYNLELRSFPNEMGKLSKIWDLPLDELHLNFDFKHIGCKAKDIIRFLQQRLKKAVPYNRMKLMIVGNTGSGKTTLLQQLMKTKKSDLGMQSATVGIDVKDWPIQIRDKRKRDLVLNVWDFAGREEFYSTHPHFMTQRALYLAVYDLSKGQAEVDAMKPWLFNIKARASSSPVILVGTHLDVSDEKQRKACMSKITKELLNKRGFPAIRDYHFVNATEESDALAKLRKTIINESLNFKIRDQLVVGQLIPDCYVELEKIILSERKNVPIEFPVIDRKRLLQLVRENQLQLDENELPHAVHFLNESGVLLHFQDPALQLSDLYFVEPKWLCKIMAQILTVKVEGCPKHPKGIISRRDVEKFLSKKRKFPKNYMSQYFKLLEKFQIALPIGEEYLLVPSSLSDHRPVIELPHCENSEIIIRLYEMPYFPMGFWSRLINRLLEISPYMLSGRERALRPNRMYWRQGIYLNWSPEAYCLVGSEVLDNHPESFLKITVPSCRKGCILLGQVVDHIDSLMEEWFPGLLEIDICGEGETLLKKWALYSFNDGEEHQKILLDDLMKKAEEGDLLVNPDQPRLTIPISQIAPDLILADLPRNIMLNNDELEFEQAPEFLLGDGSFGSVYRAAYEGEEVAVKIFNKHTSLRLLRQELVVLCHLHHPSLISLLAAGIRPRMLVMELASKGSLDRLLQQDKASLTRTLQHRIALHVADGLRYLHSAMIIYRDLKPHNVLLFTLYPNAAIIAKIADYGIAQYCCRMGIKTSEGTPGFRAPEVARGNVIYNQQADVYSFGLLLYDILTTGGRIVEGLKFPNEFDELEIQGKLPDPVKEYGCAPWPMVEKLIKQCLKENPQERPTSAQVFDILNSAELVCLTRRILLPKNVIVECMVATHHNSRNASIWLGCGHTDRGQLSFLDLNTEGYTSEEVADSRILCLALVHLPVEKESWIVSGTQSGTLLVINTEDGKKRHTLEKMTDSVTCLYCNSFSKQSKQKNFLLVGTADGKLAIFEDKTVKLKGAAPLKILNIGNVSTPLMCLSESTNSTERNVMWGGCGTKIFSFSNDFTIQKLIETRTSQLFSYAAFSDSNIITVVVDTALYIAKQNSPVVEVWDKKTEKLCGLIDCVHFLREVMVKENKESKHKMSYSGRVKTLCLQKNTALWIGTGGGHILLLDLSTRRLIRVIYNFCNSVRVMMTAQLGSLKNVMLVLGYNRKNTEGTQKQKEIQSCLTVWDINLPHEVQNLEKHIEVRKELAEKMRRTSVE
Chain of Proto-oncogene tyrosine-protein kinase Src (Homo sapiens) (P12931 2-536 limits assumed): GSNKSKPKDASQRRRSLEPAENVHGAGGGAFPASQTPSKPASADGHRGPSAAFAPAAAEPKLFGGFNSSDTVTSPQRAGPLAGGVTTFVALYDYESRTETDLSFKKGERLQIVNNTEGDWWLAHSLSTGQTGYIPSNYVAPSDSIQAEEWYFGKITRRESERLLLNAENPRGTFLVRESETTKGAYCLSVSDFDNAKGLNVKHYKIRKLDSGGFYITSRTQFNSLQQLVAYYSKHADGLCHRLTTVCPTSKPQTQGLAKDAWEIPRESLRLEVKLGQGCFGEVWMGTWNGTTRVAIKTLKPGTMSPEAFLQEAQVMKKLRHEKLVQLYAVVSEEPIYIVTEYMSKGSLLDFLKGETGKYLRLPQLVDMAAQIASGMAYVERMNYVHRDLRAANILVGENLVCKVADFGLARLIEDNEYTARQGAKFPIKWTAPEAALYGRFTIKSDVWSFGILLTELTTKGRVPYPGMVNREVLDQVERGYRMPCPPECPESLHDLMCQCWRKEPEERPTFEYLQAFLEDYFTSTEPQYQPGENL
Chain of Receptor tyrosine-protein kinase erbB-4 (Homo sapiens) (Q15303 whole entry): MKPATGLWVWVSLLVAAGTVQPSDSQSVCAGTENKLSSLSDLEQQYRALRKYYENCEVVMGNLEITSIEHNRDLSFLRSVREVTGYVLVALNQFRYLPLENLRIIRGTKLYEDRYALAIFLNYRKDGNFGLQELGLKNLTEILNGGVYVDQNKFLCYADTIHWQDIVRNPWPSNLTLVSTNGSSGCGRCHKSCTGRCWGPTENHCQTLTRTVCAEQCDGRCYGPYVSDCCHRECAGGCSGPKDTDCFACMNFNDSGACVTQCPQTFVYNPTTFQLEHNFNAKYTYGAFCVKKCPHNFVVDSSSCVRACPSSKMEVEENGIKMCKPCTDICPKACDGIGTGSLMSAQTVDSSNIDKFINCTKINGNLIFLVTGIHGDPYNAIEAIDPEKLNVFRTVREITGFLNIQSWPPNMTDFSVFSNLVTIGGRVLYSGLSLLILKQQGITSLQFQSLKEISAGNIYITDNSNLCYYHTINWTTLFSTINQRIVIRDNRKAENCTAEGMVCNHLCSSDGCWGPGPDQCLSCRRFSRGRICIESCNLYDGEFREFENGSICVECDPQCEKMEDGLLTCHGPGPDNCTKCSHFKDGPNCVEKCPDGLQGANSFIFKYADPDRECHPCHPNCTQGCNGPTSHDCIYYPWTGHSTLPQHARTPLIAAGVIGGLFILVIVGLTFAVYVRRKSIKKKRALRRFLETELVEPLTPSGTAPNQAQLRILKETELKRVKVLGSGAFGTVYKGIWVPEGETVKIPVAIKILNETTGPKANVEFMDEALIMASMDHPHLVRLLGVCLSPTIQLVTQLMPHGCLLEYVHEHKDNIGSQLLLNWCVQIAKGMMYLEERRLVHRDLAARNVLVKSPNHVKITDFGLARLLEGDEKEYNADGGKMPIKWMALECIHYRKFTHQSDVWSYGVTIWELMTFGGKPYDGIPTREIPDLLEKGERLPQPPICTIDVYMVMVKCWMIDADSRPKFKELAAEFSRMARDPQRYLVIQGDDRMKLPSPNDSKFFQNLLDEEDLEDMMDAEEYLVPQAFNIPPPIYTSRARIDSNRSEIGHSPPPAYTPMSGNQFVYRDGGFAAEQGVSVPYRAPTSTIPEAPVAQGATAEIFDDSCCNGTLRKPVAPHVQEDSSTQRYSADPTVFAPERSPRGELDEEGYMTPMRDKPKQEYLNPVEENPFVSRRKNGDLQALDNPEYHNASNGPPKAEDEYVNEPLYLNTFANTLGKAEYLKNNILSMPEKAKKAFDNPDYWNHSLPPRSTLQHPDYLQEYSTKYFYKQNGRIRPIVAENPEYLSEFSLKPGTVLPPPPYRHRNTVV
Chain of MAP kinase-activated protein kinase 2 (Homo sapiens) (P49137 whole entry, looked up): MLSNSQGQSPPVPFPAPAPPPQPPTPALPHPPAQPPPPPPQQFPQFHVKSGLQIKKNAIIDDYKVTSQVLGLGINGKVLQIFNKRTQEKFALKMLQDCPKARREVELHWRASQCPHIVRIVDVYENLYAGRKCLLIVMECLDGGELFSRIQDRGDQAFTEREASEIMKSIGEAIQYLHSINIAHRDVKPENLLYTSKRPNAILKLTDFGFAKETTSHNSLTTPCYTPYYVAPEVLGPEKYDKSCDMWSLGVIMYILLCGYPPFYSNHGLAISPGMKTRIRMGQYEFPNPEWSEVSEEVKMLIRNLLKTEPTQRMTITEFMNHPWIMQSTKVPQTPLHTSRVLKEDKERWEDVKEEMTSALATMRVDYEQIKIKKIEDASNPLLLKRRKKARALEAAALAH

Work on `CCN(CC)CCNC(=O)c1c(C)[nH]c(/C=C2\C(=O)Nc3ccc(F)cc32)c1C` yielded an inhibition [1] of 49%.

Compound `C[C@@H](N)[C@H]1CC[C@H](C(=O)Nc2ccncc2)CC1` has a residual activity [2] of 105%, a residual activity [3] of 96% and a residual activity [4] of 65%. It also gave an inhibition [5] of 7%, a residual activity [6] of 89% and an inhibition [7] of 110%. The inhibition [8] was 22%, the residual activity [9] was 102% and the inhibition [10] was 26%. The residual activity [11] was 79%, the residual activity [12] was 90% and the residual activity [13] was 102%. The residual activity [14] was 94% and the residual activity [15] was 106%.

Work on `CC1=C(C(=O)Nc2cc3cn[nH]c3cc2F)C(c2ccc(C(F)(F)F)cc2)CC(=O)N1` (stereo not given) yielded a residual activity [16] of 120%, a residual activity [17] of 111% and a residual activity [18] of 106%. The residual activity [19] was 50%, the inhibition [20] was “inactive” and the residual activity [21] was 91%.

`O=S(=O)(c1cccc2cnccc12)N1CCCNCC1` [FASUDIL] gave a residual activity [22] of 54%, a residual activity [12] of 120% and a residual activity [13] of 111%.

For `Cc1cncc2cccc(S(=O)(=O)N3CCCNC[C@@H]3C)c12`, the residual activity [19] was 107%.
